# Measured values pooled from the literature.
# Compare with care: the assays were run in different laboratories.
# BCHE: Cholinesterase (BCHE, Equus caballus, UniProt P81908)
# MAP3K6: Mitogen-activated protein kinase kinase kinase 6 (MAP3K6, Homo sapiens, UniProt O95382)
SMILES,target,assay,setting,endpoint,value
CCN(CC)CCCC[C@H](NC(=O)[C@H](CC(C)C)NC(=O)[C@H](C)NC(=O)[C@H](Cc1ccccc1)NC(=O)c1ccc(C(C)(C)C)cc1)C(=O)N[C@@H](CO)C(=O)OC,"Transcription initiation factor TFIID subunit 1-like, BD2 (TAF1L, Homo sapiens, UniProt Q8IZX4)","thermal stability, DSF",25 µM,ΔTm,0.72 °C
COc1cc2c(cc1OC)C(=O)N(CC1CCN(Cc3ccsc3)CC1)C2,BCHE,"enzyme activity, inhibitor, Ellman",1 µM,inhibition,-6.1%
Cn1cc(-c2cc(F)cc(N3CCn4c(cc5c4CCCC5)C3=O)c2CO)cc(Nc2ccc(N3CCN(C4COC4)CC3)cn2)c1=O,"SRSF protein kinase 2 (SRPK2, Homo sapiens, UniProt P78362)","enzyme activity, inhibitor",0.1 µM,inhibition,3%
COc1cc2c(cc1OC)C(=O)N(CC1CCN(Cc3cccc(C#N)c3)CC1)C2,BCHE,"enzyme activity, inhibitor, Ellman",1 µM,inhibition,15.6%
O=c1ccc2ccc3occc3c2o1,"Aldehyde dehydrogenase, dimeric NADP-preferring (ALDH3A1, Homo sapiens, UniProt P30838)","enzyme activity, inhibitor, absorbance",10 µM,activity vs control,28.3%
COc1ncccc1-c1cnn2ccc(N3CCN(C(=O)OC(C)C)CC3)nc12,"Dual specificity mitogen-activated protein kinase kinase 3 (MAP2K3, Homo sapiens, UniProt P46734)","binding, competition with immobilised ligand",1 µM,remaining binding,80%
C#Cc1n[nH]c2c(-c3cn([C@@H](C)c4ccccn4)c(=O)[nH]c3=O)cc(F)cc12,"Serine/threonine-protein kinase Nek2 (NEK2, Homo sapiens, UniProt P51955)","enzyme activity, inhibitor",0.1 µM,inhibition,12%
COc1cc2c(cc1OC)C(=O)N(Cc1cnc3c(c1)OCCN3C)C2,BCHE,"enzyme activity, inhibitor, Ellman",1 µM,inhibition,13.6%
Nc1ncc(-c2nc(N3CCOCC3)nc(N3CCOCC3)n2)c(C(F)F)n1,MAP3K6,"binding, competition with immobilised ligand",10 µM,remaining binding,76%
Cc1nn(C)cc1-c1nc2c(N3CCN(Cc4ccc(Cl)cc4)CC3)c(Cl)cnc2[nH]1,MAP3K6,"binding, competition with immobilised ligand",1 µM,remaining binding,100%
